Screens: PubChem, several laboratories
APP 5'UTR act: activators of APP 5'UTR luciferase reporter, primary screen, SH-SY5Y cells; AID 1276, 2008; 190,000 compounds, 1% hits; activation, % at 2 µM; SH-SY5Y APP 5'UTR luciferase reporter, luminescence; zero percent = DMSO vehicle wells;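 active = activation above a set limit, based on mean plus 3 SD of controls, cut at about 140% in these data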
Mdm2 ligase inh: MDM2-luciferase reporter signal enhancers, primary screen, MDM2 E3 ligase inhibitor project, cell-based, luminescence, 1536-well; E3 ubiquitin-protein ligase Mdm2 (Homo sapiens), Q00987; cell-based MDM2 ubiquitination luciferase reporter, 2 h; 0 = plate control, 100 = twice control, blank-subtracted; signal enhancement, % at 5 µM; 210,000 compounds, 0.11% hits; AID 1230, 2008;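 active = signal enhancement of 30% or more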;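 note: luminescence tracks abundance of the self-degrading MDM2-luciferase fusion protein; higher signal means inhibition of MDM2 E3 ligase activity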
Target sequence (Q00987 whole entry, looked up, the tested form may be a part): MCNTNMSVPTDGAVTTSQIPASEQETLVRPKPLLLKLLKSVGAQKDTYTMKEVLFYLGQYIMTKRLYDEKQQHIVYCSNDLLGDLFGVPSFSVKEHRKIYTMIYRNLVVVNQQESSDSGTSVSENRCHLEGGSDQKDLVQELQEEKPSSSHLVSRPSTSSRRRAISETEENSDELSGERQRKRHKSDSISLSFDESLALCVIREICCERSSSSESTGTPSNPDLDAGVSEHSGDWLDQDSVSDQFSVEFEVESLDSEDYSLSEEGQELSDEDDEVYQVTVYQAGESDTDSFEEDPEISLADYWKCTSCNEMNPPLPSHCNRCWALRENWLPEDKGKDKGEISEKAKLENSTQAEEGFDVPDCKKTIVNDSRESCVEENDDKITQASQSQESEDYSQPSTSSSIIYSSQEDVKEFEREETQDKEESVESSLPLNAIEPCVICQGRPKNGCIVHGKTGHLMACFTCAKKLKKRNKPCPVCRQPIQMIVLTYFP
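Timing – 2 h compound exposure at 37 °C · Assay system – mammalian cells stably expressing self-ubiquitinating, self-degrading MDM2 E3–luciferase fusion · Amount – 2000 cells seeded into each well · Measure – % luminescence enhancement versus blank-corrected plate control mean · Measured by – SteadyLite luminescence, 15 min reagent step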
STAT1 activator: STAT1 signaling activators, primary screen, cell-based, HTS, luciferase reporter; NIH 3T3 STAT1-luciferase reporter, IFN-gamma, luminescence; 100% = IFN-gamma alone, no compound; activation (% of control), % at 5.5 µM; 200,000 compounds, 2.6% hits;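 active = activation above the screen-wide mean activation plus 3 SD, cut at about 130% in these data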
Wee1 stabilizer: Wee1 degradation inhibitors, primary screen, cell-based, HeLa, Wee1K328M-luciferase, luminescence; HeLa Luc-Wee1K328M stability; 100% = proteasome inhibitor MG132 effect; reporter increase, % at 5 µM; 220,000 compounds, 1.2% hits; AID 1321, 2008;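 active = activation above the mean of all tested compounds plus 3 SD, set per screening run, cut at about 8.8% in these data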;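 note: cells exposed to compound for 20 h before luminescence read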
NF-kB neuron act: activators of NF-kB expression in neurons, primary screen, cell-based, HTS; 190,000 compounds, 1.6% hits; fold change at 12.5 µM; human neuronal cells, NF-kB reporter expression; active compounds read high; AID 1239, 2008; in the data active = fold change above about 3.3
p97 ATPase inh: inhibitors of human p97 ATPase, primary screen, biochemical; inhibition, % at 8 µM; AID 1481, 2009; Transitional endoplasmic reticulum ATPase (Homo sapiens), P55072; recombinant p97 ATPase, Kinase-Glo ATP luminescence, 3 h; 220,000 compounds, 0.42% hits; in the data active = inhibition above about 15%
Hits are given with their value; 0 = inactive; - = not tested or not shown. Shown are actives, neighbours in structure and some others; about 4.6% of the full set was active somewhere.

SMILES	APP 5'UTR act	Mdm2 ligase inh	STAT1 activator	Wee1 stabilizer	NF-kB neuron act	p97 ATPase inh
CC(C)c1ccc2[nH]c(O)c(N=NC(=O)c3cccc(S(=O)(=O)Nc4cccc(Cl)c4)c3)c2c1	-	-	-	11	-	0
Cc1cnc(NC(=O)c2c(-c3ccccc3)noc2C)s1	-	-	-	0	-	0
COc1ccc(CN(Cc2ccc(C(=O)O)cc2)C(=S)Nc2ccc(C)cc2)cc1OC	0	0	0	0	0	0
CCOc1ccc(N2C(=O)CC(N3CCN(c4ccccc4F)CC3)C2=O)cc1 (stereo not drawn)	0	0	0	14	0	0
Cc1cc(C)c2c(N)c3ccccc3nc2n1	0	0	132	0	0	0
CCOC(=O)N1CCN(C(=S)NC(=O)c2ccc(F)c(F)c2)CC1	0	0	0	0	0	0
COc1ccc(N/C=C\C(=O)c2ccc(Br)cc2)cc1OC	0	0	0	0	0	0
COC(=O)C1CCN(C(=O)CCCOc2ccccc2)CC1	145.9	0	132.3	0	0	0
N/C(=N\OC(=O)/C=C/c1ccccc1)c1ccc(Cl)cc1	-	0	-	0	-	0
CC(C)C(=O)NNC(=O)CSc1nnnn1C(C)C	0	0	0	0	0	0
O=C(N/N=C/c1ccncc1)c1cccc(S(=O)(=O)Nc2ccc(Cl)cc2)c1	-	-	-	0	-	0
CCOc1cnc(-c2ccc(Cl)cc2)o1	0	0	140	0	0	0
COC(=O)c1ccc(C)c(NC(=O)c2nn(C)c(=O)c3ccccc23)c1	0	0	0	8.9	0	0
O=S(=O)(Nc1cc(Sc2cccc3cccnc23)c(O)c2ccccc12)c1ccc(F)cc1	0	0	141	0	0	0
O=C(CSc1ccccc1)Nc1ccc(-c2nc3ccccc3[nH]2)cc1	0	0	131.2	0	0	0
O=C(Nc1ccc(Cl)cn1)c1cc2ccccc2o1	205.0	0	0	0	9.18	0
CCN=C1S/C(=C\c2sccc2C)C(=O)N1CC	0	0	129.7	0	0	0
Cc1c(NC(=O)COC(=O)c2cc(-c3ccc(-c4ccccc4)cc3)nc3ccccc23)c(=O)n(-c2ccccc2)n1C	0	0	146	0	4.1	0
COC(=O)c1c(C)nc(C)c(C(=O)OC)c1-c1ccc(OC)c(OC)c1	0	0	0	0	0	0
CN(C)/C=C/C(=O)c1cnc(-c2ccccn2)s1	0	0	129	0	0	0
O=C(CSc1nccc(=O)[nH]1)NCc1ccc(Cl)cc1	0	-	0	9.3	0	0
O=C1N(Cc2cccc(Cl)c2)C[C@@H]2C[C@@H](c3ccccn3)N3CCC[C@@]123	0	0	0	9.4	0	0
C=CCNC(=O)COc1ccccc1C#N	0	0	0	0	0	0
Cn1cc(/C=C2/SC(=O)N(c3ccccc3)C2=O)c2ccccc21	0	0	132	0	0	0
CC(C)N1CCC(NC(=O)Nc2ccc3c(c2)OCO3)CC1	0	0	0	0	0	0
SMILES	APP 5'UTR act	Mdm2 ligase inh	STAT1 activator	Wee1 stabilizer	NF-kB neuron act	p97 ATPase inh
N#C/C(=C\c1ccc(C(=O)O)cc1)c1ccccn1	0	0	0	0	0	0
NNc1nc2c(-c3ccc(Cl)cc3)nnn2c2ccccc12	0	0	135	0	0	0
CC1CCCC(NC(=S)NC(=O)c2ccccc2Br)C1C (stereo not drawn)	0	0	0	0	0	0
COc1c(F)c(F)c(C(=O)Nc2ccc(-c3nc4ccccc4[nH]3)cc2)c(F)c1F	0	0	0	10.0	0	0
Cc1ccc(NC(=O)c2cc3ccccc3o2)cc1S(=O)(=O)N(C)C	0	0	143.2	0	5.25	0
CCN(CC)c1ccc(/C=C/C(=O)C2C(=O)C=C(C)OC2=O)cc1 (stereo not drawn)	164	0	138	0	0	0
Nc1nc(SCC(=O)Nc2ccc(Cl)cn2)n[nH]1	0	0	0	0	0	0
CC1CCCC(C)N1C(=C(Cl)Cl)C(=C1SCCS1)[N+](=O)[O-] (stereo not drawn)	0	0	0	0	0	0
